Assay results as given in ChEMBL document CHEMBL1125485, “Inhibitors of blood platelet cAMP phosphodiesterase. 2. Structure-activity relationships associated with 1,3-dihydro-2H-imidazo[4,5-b]quinolin-2-ones substituted with functionalized side chains” (J Med Chem, 1992).

Columns and labels:
Phosphodiesterase 3 = Phosphodiesterase 3 (Homo sapiens, UniProt Q14432+Q13370); assay: Inhibition of human platelet PDE by inhibiting cyclic Adenosine monophosphate (cAMP) hydrolysis
Rattus norvegicus [1] = organism: Rattus norvegicus; assay: Oral efficacy in rats using the ex vivo aggregatory protocol; assay type: functional
In short: (§1)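 Rats given compound orally, then ADP-induced platelet aggregation measured ex vivo.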

Oryctolagus cuniculus = organism: Oryctolagus cuniculus; assay: Inhibition of platelet aggregation using collagen as activating agent in rabbit platelet rich plasma (PRP); assay type: functional
In short: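 Rabbit platelet-rich plasma, aggregation triggered by ADP or collagen after 3 min preincubation of PRP with drug. Single or duplicate determinations, reference agent included.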

[2] = biological target: cGMP-dependent 3',5'-cyclic phosphodiesterase (Homo sapiens, UniProt O00408); assay: Inhibition of human platelet PDE by inhibiting cyclic Guanosine monophosphate (cGMP) hydrolysis
Rattus norvegicus [3] = assay: Percent inhibition of oral efficacy in rats using the ex vivo aggregatory protocol at 10 mg/kg; assay type: functional; in short: as §1

cGMP-dependent 3',5'-cyclic phosphodiesterase, sequence (O00408 whole entry): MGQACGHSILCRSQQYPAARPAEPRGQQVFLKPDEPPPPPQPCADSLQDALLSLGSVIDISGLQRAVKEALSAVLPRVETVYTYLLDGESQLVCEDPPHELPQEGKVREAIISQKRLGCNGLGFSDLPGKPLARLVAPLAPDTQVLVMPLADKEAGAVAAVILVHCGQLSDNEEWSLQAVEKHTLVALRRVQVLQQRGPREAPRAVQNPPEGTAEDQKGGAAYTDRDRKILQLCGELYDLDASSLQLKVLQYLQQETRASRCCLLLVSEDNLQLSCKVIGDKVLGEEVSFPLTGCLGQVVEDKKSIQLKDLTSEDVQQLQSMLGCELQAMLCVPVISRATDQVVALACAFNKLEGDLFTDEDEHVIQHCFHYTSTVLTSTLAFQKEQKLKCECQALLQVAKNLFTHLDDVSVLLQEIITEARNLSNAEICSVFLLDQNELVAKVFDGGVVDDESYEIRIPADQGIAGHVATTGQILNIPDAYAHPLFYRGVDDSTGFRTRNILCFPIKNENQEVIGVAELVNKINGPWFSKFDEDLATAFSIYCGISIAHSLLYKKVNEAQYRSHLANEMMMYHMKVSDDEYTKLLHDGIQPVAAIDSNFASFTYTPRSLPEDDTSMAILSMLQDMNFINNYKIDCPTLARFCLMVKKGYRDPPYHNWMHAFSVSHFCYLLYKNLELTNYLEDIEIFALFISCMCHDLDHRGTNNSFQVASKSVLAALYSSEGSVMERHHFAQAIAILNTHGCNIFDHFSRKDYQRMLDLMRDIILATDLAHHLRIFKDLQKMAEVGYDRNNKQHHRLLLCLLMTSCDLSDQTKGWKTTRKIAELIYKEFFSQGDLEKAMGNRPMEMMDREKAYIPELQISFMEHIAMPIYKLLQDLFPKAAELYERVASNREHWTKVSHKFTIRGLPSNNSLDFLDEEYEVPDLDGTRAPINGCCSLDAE

| Compound | IC50 (Phosphodiesterase 3) [nM] | ED50 (Rattus norvegicus [1]) [mg/kg] | EC50 (Oryctolagus cuniculus) [nM] | IC50 [2] [nM] | inhibition in vivo at 10 mg/kg (Rattus norvegicus [3]) [%] |
| --- | --- | --- | --- | --- | --- |
| O=C(CCCOc1ccc2[nH]c3nc(O)nc-3cc2c1)NC1CCCCCC1 | 10 | 5.4 | 8 |  |  |
| CC(=O)OCCCCOc1ccc2[nH]c3nc(O)nc-3cc2c1 | 40 |  | 320 |  |  |
| COC(=O)CCCCOc1ccc2nc3nc(O)n(C)c3cc2c1 | 5000 |  |  | 100000 |  |
| CN(C(=O)CCCOc1ccc2nc3nc(O)n(C)c3cc2c1)C1CCCCCC1 | 100 | 10 | 10 | 7000 |  |
| O=C(CCCCc1ccc2[nH]c3nc(O)nc-3cc2c1)NC1CCCCC1 | 300 |  | 190 |  |  |
| CN(C(=O)CCCOc1ccc2nc3c(cc2c1)nc(O)n3C)C1CCCCC1 | 100 | < 10 | 130 |  | 68 |
| CN(C(=O)CCCCc1ccc2[nH]c3nc(O)nc-3cc2c1)C1CCCCC1 | 40 |  | 26 |  |  |
| CC(=O)OCCCOc1ccc2[nH]c3nc(O)nc-3cc2c1 | 100 |  | 30 |  |  |
| O=C(CCCOc1ccc2nc3[nH]c(=O)[nH]c3cc2c1)N1CCOCC1 |  |  | 20 | 40000 |  |
| CCOC(=O)CCc1ccc2[nH]c3nc(O)nc-3cc2c1 | 600 |  | 140 |  |  |
| O=C(CCCOc1ccc2[nH]c3nc(O)nc-3cc2c1)N1CCCCC1 | 20 | < 10 |  | > 100000 | 57 |
| CN(C(=O)CCCOc1ccc2c(c1)CN1CC(=O)NC1=N2)C1CCCCC1 [LIXAZINONE] | 3 |  | 80 |  |  |
| Cn1c(O)nc2nc3ccc(OCCCC(=O)N4CCCCC4)cc3cc21 |  |  | 2440 | 60000 |  |
| O=C(O)CN(C(=O)CCCOc1ccc2[nH]c3nc(O)nc-3cc2c1)C1CCCCC1 | 0.3 |  | 460 |  |  |
| Cn1c(O)nc2nc3ccc(OCCCC(=O)O)cc3cc21 | 600 | > 10 | > 106000 | 10000 |  |
| COC(=O)CCCCCOc1ccc2nc3[nH]c(=O)[nH]c3cc2c1 | 60 |  | 27 | > 100000 |  |
| CN(C(=O)CCCCOc1ccc2nc3nc(O)n(C)c3cc2c1)C1CCCCCC1 | 600 | > 10 |  | 10000 | 43 |
| CN(C(=O)CCCCCOc1ccc2nc3[nH]c(=O)[nH]c3cc2c1)C1CCCCC1 | 3 |  | 6 | 7000 |  |
| OCCCCCc1ccc2[nH]c3nc(O)nc-3cc2c1 | 100 | > 10 | 220 |  | 26 |
| O=C(O)CCCCCOc1ccc2[nH]c3nc(O)nc-3cc2c1 | 4 |  | 950 | 7000 |  |
| CN(C(=O)CCCOc1ccc2[nH]c3nc(O)nc-3cc2c1)C1CCCCCC1 |  |  | 5 |  |  |
| Cn1c(O)nc2cc3cc(OCCCC(=O)O)ccc3nc21 | 1000 | < 10 | 100 |  | 59 |
| N#CCCCCOc1ccc2[nH]c3nc(O)nc-3cc2c1 | 100 |  | 130 |  |  |

| Compound | IC50 (Phosphodiesterase 3) [nM] | ED50 (Rattus norvegicus [1]) [mg/kg] | EC50 (Oryctolagus cuniculus) [nM] | IC50 [2] [nM] | inhibition in vivo at 10 mg/kg (Rattus norvegicus [3]) [%] |
| --- | --- | --- | --- | --- | --- |
| O=C(CCCOc1ccc2[nH]c3nc(O)nc-3cc2c1)NC1CCCC1 | 20 |  | 4 |  |  |
| OCCCCOc1ccc2[nH]c3nc(O)nc-3cc2c1 | 6 | > 10 | 33 | 20000 | 47 |
| CNC(=O)CCCOc1ccc2[nH]c3nc(O)nc-3cc2c1 | 7 | < 10 | 830 |  | 57 |
| CC(C)OC(=O)CCCOc1ccc2[nH]c3nc(O)nc-3cc2c1 | 300 | > 10 | 21 |  | 24 |
| OCC(O)COc1ccc2[nH]c3nc(O)nc-3cc2c1 (centres undefined) | 20 |  | 64 |  |  |
| O=C(CCCOc1ccc2[nH]c3nc(O)nc-3cc2c1)NC12C[C@H]3C[C@@H](C1)C[C@@H](C2)C3 | 1 | 4 | 50 | 100000 |  |
| Oc1nc2cc3cc(OCCCCc4nnnn4C4CCCCC4)ccc3[nH]c-2n1 | 4 |  | 45 | > 100000 | 44 |
| CCOC(=O)CN(C(=O)CCCOc1ccc2[nH]c3nc(O)nc-3cc2c1)C1CCCCC1 | 2 |  | 9 | 3000 |  |
| CCOC(=O)C1CCN(C(=O)CCCOc2ccc3[nH]c4nc(O)nc-4cc3c2)CC1 | 5 | 9.6 | 90 | 100000 |  |
| COC(=O)CN(C(=O)CCCOc1ccc2[nH]c3nc(O)nc-3cc2c1)C1CCCCC1 | 0.5 | 3 | 2 | 5500 |  |
| COC(=O)CCCOc1ccc2nc3[nH]c(=O)n(C)c3cc2c1 |  |  |  | 100000 |  |
| CC(O)CCCOc1ccc2[nH]c3nc(O)nc-3cc2c1 (centres undefined) | 100 |  | 70 |  |  |
| O=C(O)COc1ccc2[nH]c3nc(O)nc-3cc2c1 | 70 | < 10 | 760 | 50000 | 61 |
| CC(=O)CCCOc1ccc2[nH]c3nc(O)nc-3cc2c1 | 80 |  | 70 |  |  |
| O=C(CCCCc1ccc2[nH]c3nc(O)nc-3cc2c1)NC12C[C@H]3C[C@@H](C1)C[C@@H](C2)C3 | 6 |  | 300 |  |  |
| CCOCCOc1ccc2[nH]c3nc(O)nc-3cc2c1 | 50 |  | 1290 |  |  |
| O=C(CCCOc1ccc2nc3[nH]c(=O)[nH]c3cc2c1)NC1CCCCC1 |  |  | 7 | > 100000 | 31 |
| N#CCCCOc1ccc2[nH]c3nc(O)nc-3cc2c1 | 6 |  | 33 |  |  |
| COC(=O)CCCCc1ccc2[nH]c3nc(O)nc-3cc2c1 | 900 | > 10 | 270 |  | 29 |
| O=C(O)C1CCN(C(=O)CCCOc2ccc3[nH]c4nc(O)nc-4cc3c2)CC1 | 20 |  | 180 |  |  |
| O=C(O)CCCCOc1ccc2nc3[nH]c(=O)[nH]c3cc2c1 |  |  | > 106000 | 30000 |  |
| CN(C(=O)CCCOc1ccc2nc3nc(O)n(C)c3cc2c1)C1CCCCC1 | 200 |  | 40 | 8000 |  |
| CC(=O)OCCOc1ccc2[nH]c3nc(O)nc-3cc2c1 | 30 |  | 70 |  |  |

| Compound | IC50 (Phosphodiesterase 3) [nM] | ED50 (Rattus norvegicus [1]) [mg/kg] | EC50 (Oryctolagus cuniculus) [nM] | IC50 [2] [nM] | inhibition in vivo at 10 mg/kg (Rattus norvegicus [3]) [%] |
| --- | --- | --- | --- | --- | --- |
| COC(=O)CCCOc1ccc2nc3c(cc2c1)n(C)c(=O)n3C | 40000 |  | 54700 |  |  |
| COC(=O)CCCCOc1ccc2[nH]c3nc(O)nc-3cc2c1 |  |  |  | > 100000 |  |
| O=C(O)CCCCc1ccc2[nH]c3nc(O)nc-3cc2c1 | 20 |  | 21000 | 10000 |  |
| Cn1c(O)nc2nc3ccc(OCCCS(=O)(=O)c4ccccc4)cc3cc21 | 300 |  | 15100 |  |  |
| Oc1nc2cc3cc(OCCCCc4nnn[nH]4)ccc3[nH]c-2n1 | 10 |  | 1010 |  |  |
| CN(C(=O)CCCCOc1ccc2nc3[nH]c(=O)[nH]c3cc2c1)C1CCCCCC1 | 0.4 |  | 2 | 5000 |  |
| O=C(O)CCCOc1ccc2c(c1)CN1CC(=O)NC1=N2 | 40 |  | 3460 |  |  |
| Cn1c(O)nc2nc3ccc(OCCCCC(=O)O)cc3cc21 | 80 |  | > 100000 | 10000 |  |
| CN(C(=O)CCCCOc1ccc2[nH]c3nc(O)nc-3cc2c1)C1CCCCC1 | 2 |  | 0.2 | 5000 |  |
| OCCOc1ccc2[nH]c3nc(O)nc-3cc2c1 | 20 | < 10 | 4 | > 100000 |  |
| O=c1[nH]c2cc3cc(OCCCS(=O)(=O)c4ccccc4)ccc3nc2[nH]1 | 2 |  | 50 | > 100000 |  |
| CCOC(=O)CCCOc1ccc2c(c1)CN1CC(=O)NC1=N2 | 70 |  |  |  |  |
| OCCCOc1ccc2[nH]c3nc(O)nc-3cc2c1 | 9 |  | 150 | 50000 |  |
| Oc1nc2cc3cc(OCCCc4nnn[nH]4)ccc3[nH]c-2n1 | 3 |  | 1580 |  |  |
| CCOC(=O)COc1ccc2[nH]c3nc(O)nc-3cc2c1 |  |  | 7600 |  |  |
| CCOC(=O)CCCOc1ccc2[nH]c3nc(O)nc-3cc2c1 | 20 |  | 20 |  |  |
| NC(=O)CCCOc1ccc2[nH]c3nc(O)nc-3cc2c1 | 8 |  | 2520 | > 100000 |  |
| CN(C(=O)CCCOc1ccc2nc3c(cc2c1)n(C)c(=O)n3C)C1CCCCC1 | 5000 |  | 13400 |  |  |
| OCCCc1ccc2[nH]c3nc(O)nc-3cc2c1 | 60 |  | 410 |  |  |
| CN(C(=O)CCCCOc1ccc2nc3nc(O)n(C)c3cc2c1)C1CCCCC1 | 500 | 10 |  | 60000 |  |
| Cn1c(=O)n(C)c2nc3ccc(OCCCC(=O)O)cc3cc21 | 4000 |  | 1250 |  |  |
| COC(=O)CCCOc1ccc2nc3c(cc2c1)nc(O)n3C | 2000 |  | 170 |  |  |
| O=C(CCCCc1ccc2[nH]c3nc(O)nc-3cc2c1)N1CCCCC1 | 60 |  | 170 |  |  |
